GSTO1 inh – inhibitors of recombinant GSTO1, primary screen, counter-screen for RBBP9 inhibitor project, biochemical, fluorescence polarization. 1.1% of 300,000 active. Glutathione S-transferase omega-1 (Homo sapiens), P78417. AID 1974, 2009. inhibition, % at 5.96 µM. activity-based probe fluorescence polarization;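 active = inhibition above the campaign mean inhibition plus 3 SD, cut at about 35% in these data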;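 note: 0% = GSTO1-1 with DMSO and 100% = wells lacking GSTO1-1 enzyme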
RBBP9 inh – human RBBP9 inhibitors, primary screen, biochemical, fluorescence polarization, FP-Rh probe, HTS; inhibition, % at 7.94 µM; recombinant RBBP9; 0.2% of 220,000 active;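 active = inhibition above the campaign mean of all tested compounds plus 3 SD, cut at about 14% in these data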;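 note: plate controls were DMSO wells with RBBP9 for no effect and wells lacking RBBP9 protein for full effect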
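Test system: recombinant human RBBP9; Timing: 30 min then 45 min, 25 °C; Detection: fluorescence polarization; Control set: RBBP9 with DMSO as uninhibited control, no-protein wells as full inhibition; Compound dosing: one concentration, 7.94 µM nominal, 0.794% DMSO; Probe or stimulus: FP-Rh activity-based probe, 375 nM before mixing.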
PAD4 FP inh – human PAD4 inhibitors, primary screen, biochemical, fluorescence polarization, 1536-well format; Protein-arginine deiminase type-4 (Homo sapiens), Q9UM07; recombinant PAD4, RCA probe fluorescence polarization; inhibition, % at 6.36 µM; 0.41% of 330,000 active; AID 485272, 2010;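 active = percent inhibition above a cutoff equal to the mean of all tested compounds plus 3 SD, cut at about 15% in these data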;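 note: 0% = PAD4 with RCA probe and DMSO and 100% = probe without PAD4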
Target sequence (Q9UM07 whole entry, looked up): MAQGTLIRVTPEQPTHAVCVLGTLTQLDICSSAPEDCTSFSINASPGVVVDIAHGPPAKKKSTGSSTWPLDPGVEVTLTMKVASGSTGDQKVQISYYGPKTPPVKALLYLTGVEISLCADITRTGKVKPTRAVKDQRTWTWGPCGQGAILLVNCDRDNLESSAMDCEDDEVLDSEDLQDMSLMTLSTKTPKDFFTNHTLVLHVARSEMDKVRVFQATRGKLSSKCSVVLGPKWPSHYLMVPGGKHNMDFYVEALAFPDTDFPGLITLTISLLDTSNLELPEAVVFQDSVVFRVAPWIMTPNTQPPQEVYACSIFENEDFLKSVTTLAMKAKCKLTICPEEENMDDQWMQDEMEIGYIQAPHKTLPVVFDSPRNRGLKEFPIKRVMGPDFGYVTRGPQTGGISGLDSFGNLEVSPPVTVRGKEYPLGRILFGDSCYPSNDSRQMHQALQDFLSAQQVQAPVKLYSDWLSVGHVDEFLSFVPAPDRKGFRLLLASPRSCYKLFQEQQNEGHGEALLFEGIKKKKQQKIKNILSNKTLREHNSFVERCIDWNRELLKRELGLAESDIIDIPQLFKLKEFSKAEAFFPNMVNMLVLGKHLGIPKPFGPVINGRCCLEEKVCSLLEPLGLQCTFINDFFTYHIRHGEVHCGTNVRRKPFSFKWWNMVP
SIAE primary – human SIAE inhibitors, primary screen, biochemical, fluorescence polarization, FP-Rh probe, 1536-well HTS; SIAE FP-Rh probe binding; 0.69% of 370,000 active; Sialate O-acetylesterase (Homo sapiens), Q9HAT2; inhibition, % at 9.66 µM; AID 1053197, 2014;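 active = inhibition above a cutoff: mean of compounds within the control limits plus 3 SD of those, cut at about 17% in these data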;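 note: 0% = plate median of compound wells and 100% = probe without SIAE protein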
PRMT1 FP inh – PRMT1 methyltransferase inhibitors, primary screen, biochemical, fluorescence polarization. Protein arginine N-methyltransferase 1 (Homo sapiens), Q99873. recombinant PRMT1, activity-based probe fluorescence polarization. inhibition, % at 2.79 µM. 1.3% of 370,000 active. AID 652257, 2013;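 active = inhibition above about 21% made by adding two undisclosed values, limit read from the data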
GSTO1 confirm – GSTO1 inhibitor hit confirmation, counter-screen for RBBP9 inhibitor project, biochemical, fluorescence polarization, triplicate; inhibition, % at 5.96 µM; 54% of 2,400 active; shares compounds with GSTO1 inh; recombinant GSTO1, probe fluorescence polarization;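 active = inhibition above the primary screen's cutoff, its mean inhibition plus 3 SD, cut at about 35% in these data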;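 note: loss of polarization as inhibitors block binding of rhodamine sulfonate ester activity probe; 0% = GSTO1 with DMSO and 100% = wells lacking GSTO1 enzyme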
GSTO1 recomb ABPP – inhibitors of purified human GSTO1, late-stage follow-up, biochemical, gel ABPP, SE-Rh probe, percent inhibition; recombinant GSTO1, gel ABPP SE-Rh probe fluorescence; 30% of 130 active; shares compounds with GSTO1 inh; inhibition, % at 1 µM; AID 463110, 2010;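 active = inhibition of the enzyme GSTO1 above about 75%, limit read from the data; inactive = inhibition below that limit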
* = called active by the depositor. An excerpt weighted towards active compounds, which were near 2.7% of everything screened.

Screening Cc1cccc(CN2CCN(C(=O)CCl)CC2)c1 returned GSTO1 inh 96.2*, RBBP9 inh -4.2, PAD4 FP inh -1.5, SIAE primary 2.3, PRMT1 FP inh -0.6, GSTO1 confirm 99.0* and GSTO1 recomb ABPP 61.0.
O=S(=O)(c1ccc(Cl)cc1)N1CCC2(CC1)CO2 was read as GSTO1 inh 96.5*, RBBP9 inh -5.4, PAD4 FP inh -3.6, SIAE primary -0.8, PRMT1 FP inh 1.8, GSTO1 confirm 105.5* and GSTO1 recomb ABPP 64.0.
`N#CC1=C(N)Oc2n[nH]c(-c3cccnc3)c2C1c1ccc([N+](=O)[O-])o1` (stereo not drawn) gave GSTO1 inh 42.4*, RBBP9 inh 2.2, PAD4 FP inh -13.8, SIAE primary 8.4, PRMT1 FP inh 6.0 and GSTO1 confirm 26.3.
For Oc1c(N=Nc2ccc(F)cc2)ccc2ccccc12 the results were GSTO1 inh 9.4, PAD4 FP inh -5.6, SIAE primary 5.9 and PRMT1 FP inh 0.7.
`CCN(Cc1cc(=O)[nH]c2ccccc12)C(=O)C(C)C` gave GSTO1 inh 11.3, RBBP9 inh -0.1, PAD4 FP inh -2.4, SIAE primary 1.7 and PRMT1 FP inh -4.5.
Screening CS(=O)(=O)Nn1cnc2ccccc2c1=O returned GSTO1 inh -7.9, RBBP9 inh -11.4, PAD4 FP inh -4.3, SIAE primary -7.1 and PRMT1 FP inh -2.7.
`O=[N+]([O-])c1ccc(O)c(C=Nc2ccc3oc(Cc4ccc(Cl)cc4)nc3c2)c1` gave GSTO1 inh 41.4*, RBBP9 inh -5.5, PAD4 FP inh -8.7 and GSTO1 confirm -0.6.
For CCN(CC)c1ccc2c(O)cc(=O)oc2c1 the results were GSTO1 inh 53.6*, RBBP9 inh 7.7, PAD4 FP inh 4.0, SIAE primary 6.3, PRMT1 FP inh -1.1 and GSTO1 confirm 8.7.
COCc1[nH][nH]c(=O)c1/C=N/N1CCOCC1 was read as GSTO1 inh 38.3*, RBBP9 inh -0.3, PAD4 FP inh -8.1, SIAE primary -0.1, PRMT1 FP inh 0.1 and GSTO1 confirm 5.8.
`O=C1C=CC(=O)C(C2=C3C(=O)N(CCc4ccccc4)CC(=O)N3CCC2)=C1` gave GSTO1 inh 74.6*, RBBP9 inh 6.1, PAD4 FP inh -0.7, SIAE primary 12.8, PRMT1 FP inh 88.2* and GSTO1 confirm 6.8.
For CCOC(=O)c1c(NC(=O)CCl)sc(CN(C)C)c1-c1ccccc1 the results were GSTO1 inh 76.5*, RBBP9 inh 5.4, PAD4 FP inh 5.7, SIAE primary 1.8, PRMT1 FP inh 1.9 and GSTO1 confirm 90.7*.
`O=C(COc1ccc(Br)cc1)N1CCN(S(=O)(=O)/C=C/c2ccccc2)CC1` gave GSTO1 inh 0.9, RBBP9 inh -2.3, PAD4 FP inh -3.2, SIAE primary -0.6 and PRMT1 FP inh -4.1.
O=C(O)c1cccc(NC2=C(Cl)C(=O)c3ccccc3C2=O)c1 was read as RBBP9 inh 1.0, SIAE primary 2.0 and PRMT1 FP inh 7.8.
COc1ccc(C(OCC2CO2)c2ccc(OC)cc2)cc1 (stereo not drawn) was read as GSTO1 inh 82.1*, RBBP9 inh -1.4, PAD4 FP inh 1.5, GSTO1 confirm 91.8* and GSTO1 recomb ABPP 66.0.
For CCOc1cccc(/C(O)=C2/C(=O)C(=O)N(CCN3CCOCC3)C2c2cccnc2)c1 (stereo not drawn) the results were GSTO1 inh -5.8, RBBP9 inh 5.0, PAD4 FP inh 2.8, SIAE primary 3.9 and PRMT1 FP inh -4.0.
For NC1=NC(=O)/C(=C\c2cc([N+](=O)[O-])ccc2Cl)S1 the results were GSTO1 inh 45.8*, RBBP9 inh -4.6, PAD4 FP inh 4.4, SIAE primary 0.1, PRMT1 FP inh 1.6 and GSTO1 confirm 10.5.

Bioassay records from PubChem.
